By IC50 is commonly meant the midpoint of a concentration-inhibition curve.

Structures are written as SMILES. The source made the active and inactive calls. The calls are words filed in the database; no cut-off is given here.

The record followed here is ChEMBL document CHEMBL3091299, “Adamantyl derivative as a potent inhibitor of Plasmodium FK506 binding protein 35” (ACS Med Chem Lett, 2013).

The species named for one experiment is Homo sapiens. Kind of experiment: Inhibition of human recombinant calcineurin phosphatase activity using RII phosphopeptide as substrate incubated 10 to 30 mins prior to substrate addition by spectrophotometry.
Experiment [1] concerns Plasmodium falciparum. The experiment is described as follows: Antimicrobial activity against Plasmodium falciparum 3D7 infected in erythrocytes assessed as ring-stage maturation at 500 nM after 4 to 24 hrs by Giemsa-staining based microscopy relative to control. Format: functional, organism-based.
The nature of experiment [2]: Inhibition of Plasmodium falciparum recombinant FKBP35 using Succ-Ala-Leu-Pro-Phe-pNA as substrate after 30 mins by UV-Vis spectrophotometry in presence of alpha-chymotrypsin.
The test system of experiment [3] is Plasmodium falciparum. The experiment is described as follows: Antimicrobial activity against Plasmodium falciparum 3D7 infected in erythrocytes assessed as schizont-stage maturation at 500 nM after 4 to 24 hrs by Giemsa-staining based microscopy relative to control. Type of experiment: functional, organism-based.
In experiment [4] the test system is Plasmodium falciparum. Kind of experiment: Antimicrobial activity against mid-ring stage Plasmodium falciparum 3D7 infected in erythrocytes assessed as reduction in parasitemia at 500 nM after 8 hrs by Giemsa-staining based microscopy relative to control. Type of experiment: functional, organism-based. The procedure, abridged: (§1)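 Highly synchronized ring-infected erythrocytes (3D7) followed over one full 48 h intraerythrocytic cycle with inhibitor, chloroquine, artemisinin, or no treatment. Parasitaemia (%) and morphology were scored from Giemsa-stained smears every 8 h, with untreated parasites as reference.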

Experiment [5] concerns Plasmodium falciparum. Kind of experiment: Antimicrobial activity against mid-ring stage Plasmodium falciparum 3D7 infected in erythrocytes assessed as change in parasite morphology at 500 nM after 8 hrs by Giemsa-staining based microscopy relative to control. Type of experiment: functional, organism-based. The procedure, abridged:
as §1

Experiment [6] has as its system Plasmodium falciparum. Kind of experiment: Antimicrobial activity against mid-ring stage Plasmodium falciparum 3D7 infected in erythrocytes assessed as death and disintegration of parasite at 500 nM after 16 to 24 hrs by Giemsa-staining based microscopy relative to control. Type of experiment: functional, organism-based. A digest of the protocol: as §1
The subject of experiment [7] is Plasmodium falciparum. Kind of experiment: Antimicrobial activity against mid-ring stage Plasmodium falciparum 3D7 infected in erythrocytes assessed as reduction in trophozoite stage development at 500 nM after 16 to 24 hrs by Giemsa-staining based microscopy relative to control. Format: functional, organism-based. The procedure, abridged: as §1
Experiment [8] deals with Plasmodium falciparum. Kind of experiment: Antimicrobial activity against Plasmodium falciparum 3D7 infected in erythrocytes assessed as impairment of trophozoite-stage maturation at 500 nM after 8 hrs by Giemsa-staining based microscopy relative to control. Format: functional, organism-based.
Experiment [9] concerns Plasmodium falciparum. Kind of experiment: Antimicrobial activity against Plasmodium falciparum 3D7 infected in erythrocytes assessed as disintegration of trophozoite-stage maturation at 500 nM after 16 hrs by Giemsa-staining based microscopy relative to control. Format: functional, organism-based.
Experiment [10] in a line: Inhibition of Plasmodium vivax recombinant FKBP35 using Succ-Ala-Leu-Pro-Phe-pNA as substrate after 30 mins by UV-Vis spectrophotometry in presence of alpha-chymotrypsin.

As to `C=CC[C@@H]1/C=C(\C)C[C@H](C)C[C@H](OC)[C@H]2O[C@@](O)(C(=O)C(=O)N3CCCC[C@H]3C(=O)O[C@H](/C(C)=C/[C@@H]3CC[C@@H](O)[C@H](OC)C3)[C@H](C)[C@@H](O)CC1=O)[C@H](C)C[C@@H]2OC`, the inhibition entry in the experiment filed under Homo sapiens was “Active”.
Regarding `O=C(NNC(=O)C12CC3CC(CC(C3)C1)C2)c1ccccc1`, the result with Plasmodium falciparum [1] and with Plasmodium falciparum [3] was inactive. Moreover, in experiment [2], the concentration for half-maximal inhibition (IC50) was 94.8 nM.
Regarding `CCN(CC)CCCC(C)Nc1ccnc2cc(Cl)ccc12` (stereo not drawn), the outcome in the experiment on Plasmodium falciparum [4] and with Plasmodium falciparum [5] was inactive. Besides, the result with Plasmodium falciparum [6] and in the experiment with Plasmodium falciparum [7] was Active.
Regarding `O=C(NNC(=O)C12CC3CC(CC(C3)C1)C2)c1ccncc1`, the outcome in the experiment with Plasmodium falciparum [8], in the experiment with Plasmodium falciparum [9], in the experiment with Plasmodium falciparum [6] and with Plasmodium falciparum [7] was Active. Moreover, the outcome in the experiment with Plasmodium falciparum [4], in the experiment on Plasmodium falciparum [5], with Plasmodium falciparum [1] and in the experiment with Plasmodium falciparum [3] was inactive. In the experiment listed under Homo sapiens, the inhibition entry was “inactive”. For the same compound, the IC50 in experiment [2] was determined as 83 nM; in [10], 75 nM.
As to `C[C@@H]1CC[C@H]2[C@@H](C)C(=O)O[C@@H]3O[C@@]4(C)CC[C@@H]1[C@]32OO4`, the result in the experiment on Plasmodium falciparum [4] was Active.
On to `O=C(NNC(=O)C12CC3CC(CC(C3)C1)C2)c1cccc2ccccc12`, for which the result in the experiment on Plasmodium falciparum [1] and in the experiment on Plasmodium falciparum [3] was inactive. Also, in experiment [2], the concentration for half-maximal inhibition (IC50) turned out to be 49.3 nM.
